Active and inactive are the calls of the source. No cut-off for these calls is given here.
How the values were obtained:
Histone deacetylase 8 [1] = target: T1, Histone deacetylase 8 (Schistosoma mansoni, UniProt A5H660); experiment: Inhibition of recombinant Schistosoma mansoni HDAC8 expressed in Escherichia coli using Fluor de Lys as substrate preincubated for 90 mins followed by BML-KI176 addition measured after 45 mins by fluorescence assay; conditions: read-out: IC50
T1 sequence (A5H660 whole entry): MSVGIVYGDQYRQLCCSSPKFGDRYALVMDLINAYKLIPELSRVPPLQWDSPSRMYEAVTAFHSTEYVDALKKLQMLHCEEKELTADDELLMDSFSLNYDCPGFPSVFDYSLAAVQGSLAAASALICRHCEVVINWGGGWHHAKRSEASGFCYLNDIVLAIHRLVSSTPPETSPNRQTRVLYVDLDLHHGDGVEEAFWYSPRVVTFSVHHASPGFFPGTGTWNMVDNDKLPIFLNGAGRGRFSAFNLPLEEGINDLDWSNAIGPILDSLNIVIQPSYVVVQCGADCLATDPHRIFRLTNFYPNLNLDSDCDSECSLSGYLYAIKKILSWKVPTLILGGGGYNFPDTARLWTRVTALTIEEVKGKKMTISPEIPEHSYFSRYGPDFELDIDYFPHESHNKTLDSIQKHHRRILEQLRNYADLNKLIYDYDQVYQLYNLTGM
Outline: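 smHDAC8 produced in E. coli. Fluor de Lys kit: compound, Fluor de Lys-HDAC8 substrate (50 µM) and enzyme incubated 90 min at 37°C, then Developer II for 45 min at 30°C. Reaction stopped with trichostatin A (2 µM). Fluorescence read at ex 390/em 460 nm. IC50 given as mean ± S.E.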

Histone deacetylase 8 [2] = target: T2, Histone deacetylase 8 (Homo sapiens, UniProt Q9BY41); experiment: Inhibition of recombinant human HDAC8 using Fluor de Lys as substrate preincubated for 90 mins followed by BML-KI176 addition measured after 45 mins by fluorescence assay; conditions: read-out: IC50
T2 sequence (Q9BY41 whole entry): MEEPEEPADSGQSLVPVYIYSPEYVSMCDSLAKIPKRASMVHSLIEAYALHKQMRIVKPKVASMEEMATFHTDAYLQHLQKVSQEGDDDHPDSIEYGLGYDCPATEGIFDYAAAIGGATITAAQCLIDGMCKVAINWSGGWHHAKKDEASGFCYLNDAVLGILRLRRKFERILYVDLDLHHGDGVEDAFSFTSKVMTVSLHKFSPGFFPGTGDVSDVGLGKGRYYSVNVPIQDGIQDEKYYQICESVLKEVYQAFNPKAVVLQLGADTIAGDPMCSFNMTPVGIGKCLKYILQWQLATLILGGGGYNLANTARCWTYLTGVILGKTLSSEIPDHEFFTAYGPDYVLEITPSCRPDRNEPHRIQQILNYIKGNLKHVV

Histone deacetylase 1 [3] = target: T3, Histone deacetylase 1 (Homo sapiens, UniProt Q13547); experiment: Inhibition of recombinant human HDAC1 using Cbz-(Ac)Lys-AMC as substrate at 10 uM preincubated for 90 mins followed by trypsin addition measured after 20 mins by fluorescence assay relative to control
T3 sequence (Q13547 whole entry): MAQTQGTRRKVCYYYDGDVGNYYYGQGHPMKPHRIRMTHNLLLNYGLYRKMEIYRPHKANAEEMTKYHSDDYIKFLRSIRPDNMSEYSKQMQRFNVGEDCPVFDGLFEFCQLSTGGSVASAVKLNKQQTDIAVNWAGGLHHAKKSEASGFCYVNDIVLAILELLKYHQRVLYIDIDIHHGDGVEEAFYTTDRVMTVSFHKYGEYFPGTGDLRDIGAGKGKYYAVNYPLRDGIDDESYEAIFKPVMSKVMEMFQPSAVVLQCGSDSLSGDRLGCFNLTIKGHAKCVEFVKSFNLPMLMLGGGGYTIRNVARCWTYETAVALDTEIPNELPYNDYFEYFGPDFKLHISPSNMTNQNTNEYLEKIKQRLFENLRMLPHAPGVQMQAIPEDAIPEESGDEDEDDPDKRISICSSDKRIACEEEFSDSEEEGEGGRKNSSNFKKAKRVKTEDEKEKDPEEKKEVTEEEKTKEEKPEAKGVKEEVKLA

Histone deacetylase 1 [4] = target: T3, Histone deacetylase 1; experiment: Inhibition of recombinant human HDAC1 using Cbz-(Ac)Lys-AMC as substrate preincubated for 90 mins followed by trypsin addition measured after 20 mins by fluorescence assay; conditions: read-out: IC50
[5] = target: T4, Protein deacetylase HDAC6 (Homo sapiens, UniProt Q9UBN7); experiment: Inhibition of recombinant human HDAC6 using Cbz-(Ac)Lys-AMC as substrate preincubated for 90 mins followed by trypsin addition measured after 20 mins by fluorescence assay; conditions: read-out: IC50
T4 sequence (Q9UBN7 whole entry): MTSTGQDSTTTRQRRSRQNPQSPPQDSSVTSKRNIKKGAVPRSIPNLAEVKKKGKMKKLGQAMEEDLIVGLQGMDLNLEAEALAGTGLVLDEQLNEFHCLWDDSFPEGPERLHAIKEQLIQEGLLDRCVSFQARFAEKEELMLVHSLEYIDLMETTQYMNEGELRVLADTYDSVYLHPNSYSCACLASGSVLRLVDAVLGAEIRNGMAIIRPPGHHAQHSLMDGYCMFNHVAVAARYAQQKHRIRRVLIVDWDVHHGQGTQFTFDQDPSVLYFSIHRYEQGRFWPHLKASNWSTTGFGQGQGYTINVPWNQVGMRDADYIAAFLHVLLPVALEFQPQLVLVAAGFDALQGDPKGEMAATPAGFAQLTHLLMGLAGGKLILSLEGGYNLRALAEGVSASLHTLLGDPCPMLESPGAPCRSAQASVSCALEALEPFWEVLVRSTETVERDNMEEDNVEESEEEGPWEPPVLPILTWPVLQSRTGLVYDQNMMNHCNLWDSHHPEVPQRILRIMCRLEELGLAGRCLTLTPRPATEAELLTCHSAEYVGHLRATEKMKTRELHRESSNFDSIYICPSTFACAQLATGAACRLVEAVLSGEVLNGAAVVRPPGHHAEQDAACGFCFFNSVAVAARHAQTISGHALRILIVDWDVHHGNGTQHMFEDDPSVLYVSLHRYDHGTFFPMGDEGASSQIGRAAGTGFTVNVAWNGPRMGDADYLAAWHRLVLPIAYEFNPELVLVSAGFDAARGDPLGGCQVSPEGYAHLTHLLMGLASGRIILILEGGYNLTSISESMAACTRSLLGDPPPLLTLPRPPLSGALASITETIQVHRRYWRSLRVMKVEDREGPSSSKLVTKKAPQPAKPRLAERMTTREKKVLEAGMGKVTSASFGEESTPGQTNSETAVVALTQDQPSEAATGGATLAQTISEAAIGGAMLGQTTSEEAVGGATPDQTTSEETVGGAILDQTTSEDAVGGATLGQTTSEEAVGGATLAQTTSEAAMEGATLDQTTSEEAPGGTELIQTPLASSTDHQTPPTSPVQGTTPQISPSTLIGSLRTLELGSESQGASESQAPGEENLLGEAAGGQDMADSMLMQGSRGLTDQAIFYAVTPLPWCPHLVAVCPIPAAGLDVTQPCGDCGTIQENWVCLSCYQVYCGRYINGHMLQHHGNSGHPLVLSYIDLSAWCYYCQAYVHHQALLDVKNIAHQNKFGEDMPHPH

Schistosoma mansoni [6] = experiment: Antiparasitic activity against schistosomula stage of Schistosoma mansoni assessed as parasite viability at 10 uM after 48 hrs by Alamar Blue assay relative to control; assay type: functional
Outline: (§1)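 Mechanically transformed S. mansoni schistosomula, 100 per well, in Medium 199 with 10% FCS, penicillin, streptomycin and rifampicin, held 3 h at 37°C/5% CO2 before use. […] Resazurin added at 48 h; fluorescence (ex 530/em 590 nm) read 24 h later, corrected for drug-medium background. Ethanol-killed larvae as dead control. Triplicate wells, two biological replicates.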

[7] = Cytotoxicity against HEK293 cells assessed as cell viability at 50 uM after 24 hrs by Alamar Blue assay relative to control; assay type: cell-based; conditions: human, read-out: Activity
Outline: (§2)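 AlamarBlue added after 24 h, incubated a further 21 h; resorufin fluorescence ex 560/em 590 nm. Triplicates; viability relative to untreated cells; daunorubicin positive control.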

Schistosoma mansoni [8] = experiment: Antiparasitic activity against schistosomula stage of Schistosoma mansoni assessed as parasite viability at 20 uM after 48 hrs by Alamar Blue assay relative to control; assay type: functional; outline: as §1
Schistosoma mansoni [9] = experiment: Antiparasitic activity against schistosomula stage of Schistosoma mansoni assessed as parasite viability after 48 hrs by Alamar Blue assay; assay type: functional, organism-based; outline: as §1
Schistosoma mansoni [10] = experiment: Antiparasitic activity against schistosomula stage of Schistosoma mansoni assessed as parasite viability at 10 to 20 uM after 5 days by microscopy relative to control; assay type: functional, organism-based
Outline: (§3)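 Microscopy viability: 2,000 schistosomula per well in M199 (10 mM HEPES, pH 7.4, supplemented), 37°C, 5% CO2; inhibitor at 10 or 20 µM in DMSO, medium refreshed daily, up to 5 days. Dead larvae scored by granular appearance, tegumental defects and lack of motility; ≥300 larvae per time point; % viable larvae. Three biological replicates in duplicate.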

Schistosoma mansoni [11] = experiment: Antiparasitic activity against schistosomula stage of Schistosoma mansoni assessed as parasite viability at 10 uM measured within 2 days by microscopy; assay type: functional, organism-based; outline: as §3
Schistosoma mansoni [12] = experiment: Antiparasitic activity against schistosomula stage of Schistosoma mansoni assessed as parasite viability at 20 uM after 1 to 2 days by microscopy; assay type: functional, organism-based; outline: as §3
Schistosoma mansoni [13] = experiment: Antiparasitic activity against adult Schistosoma mansoni assessed as separation of male and female worm pairs at 20 uM after 5 days by microscopy relative to control; assay type: functional
Outline: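 Hamster-perfused worm pairs, ten per well in 2 mL buffered supplemented M199 (10 mM HEPES, pH 7.4), 37°C, 5% CO2, pre-cultured 5 days, then inhibitor in DMSO at 10 or 20 µM; medium and compound renewed daily. Pairs still coupled counted daily by microscopy for up to 5 days. Two biological replicates in triplicate.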

HEK293 = experiment: Cytotoxicity against HEK293 cells assessed as cell viability after 24 hrs by Alamar Blue assay; assay type: cell-based; conditions: Homo sapiens, HEK293, 24 h; outline: as §2
Schistosoma mansoni [14] = experiment: Antiparasitic activity against adult Schistosoma mansoni assessed as reduction in egg lying at 10 uM after 5 days by microscopy relative to control; assay type: functional, organism-based
Outline: (§4)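 Adult worm pairs perfused from infected hamsters; ten pairs per well in 2 mL M199 (pH 7.4, 10 mM HEPES, supplemented as for schistosomula), 37°C, 5% CO2. Cultured 5 days before adding inhibitors in DMSO; medium and inhibitor refreshed daily. Eggs in recovered, centrifuged medium counted by microscopy. Two biological replicates in triplicate.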

Schistosoma mansoni [15] = experiment: Antiparasitic activity against adult Schistosoma mansoni assessed as reduction in egg lying at 20 uM after 5 days by microscopy relative to control; assay type: functional; set-up: scale not given: the % may be the effect or the level left; outline: as §4

## O=C(NO)c1cccc(NCc2ccccc2)c1
Histone deacetylase 8 [1]
  IC50: 1080 nM
Histone deacetylase 8 [2]
  IC50: 143 nM
Histone deacetylase 1 [3]
  inhibition: 41.4%

## COc1ccc(C(=O)NO)cc1NC(=O)Cc1ccccc1
Histone deacetylase 8 [1]
  IC50: 183 nM
Histone deacetylase 8 [2]
  IC50: 512 nM
Histone deacetylase 1 [4]
  IC50: 28900 nM
[5]
  IC50: 5100 nM
Schistosoma mansoni [6]
  Activity: 83.3%
[7]
  viability at 24 h, 50 µM: 88.7%
Schistosoma mansoni [8]
  Activity: 82.8%

## COc1ccc(C(=O)Nc2cc(C(=O)NO)ccc2Cl)cc1
Histone deacetylase 8 [1]
  IC50: 147 nM
Histone deacetylase 8 [2]
  IC50: 236 nM
Histone deacetylase 1 [4]
  IC50: 4100 nM
[5]
  IC50: 130 nM
Schistosoma mansoni [6]
  Activity: 63.2%
[7]
  viability at 24 h, 50 µM: 62.5%
Schistosoma mansoni [8]
  Activity: 60.7%

## COc1ccc(C(=O)Nc2cc(C(=O)NO)ccc2OC)cc1
Histone deacetylase 8 [1]
  IC50: 106 nM
Histone deacetylase 8 [2]
  IC50: 77.1 nM
Histone deacetylase 1 [4]
  IC50: 2600 nM
[5]
  IC50: 400 nM
Schistosoma mansoni [6]
  Activity: 74.6%
[7]
  viability at 24 h, 50 µM: 61.9%
Schistosoma mansoni [8]
  Activity: 64.6%

## O=C(NO)c1ccc(C(F)(F)F)c(NC(=O)c2ccccc2)c1
Histone deacetylase 8 [1]
  IC50: 140 nM
Histone deacetylase 8 [2]
  IC50: 342 nM
Histone deacetylase 1 [4]
  IC50: 2400 nM
[5]
  IC50: 140 nM
Schistosoma mansoni [6]
  Activity: 99.9%
[7]
  viability at 24 h, 50 µM: 96%
Schistosoma mansoni [8]
  Activity: 77.4%

## Cc1ccc(C(=O)NO)cc1NC1CCCCC1
Histone deacetylase 8 [1]
  IC50: 600 nM
Histone deacetylase 8 [2]
  IC50: 104 nM
Schistosoma mansoni [6]
  Activity: 84.3%
Histone deacetylase 1 [3]
  inhibition: 49.5%
[7]
  viability at 24 h, 50 µM: 70.2%

## O=C(NO)c1ccc(F)c(NC(=O)c2ccccc2)c1
Histone deacetylase 8 [1]
  IC50: 178 nM
Histone deacetylase 8 [2]
  IC50: 318 nM
Histone deacetylase 1 [4]
  IC50: 22300 nM
[5]
  IC50: 500 nM
Schistosoma mansoni [6]
  Activity: 82%
[7]
  viability at 24 h, 50 µM: 81.8%
Schistosoma mansoni [8]
  Activity: 78.6%

## CN(C)c1cccc(C(=O)NO)c1
Histone deacetylase 8 [1]
  IC50: 1580 nM
Histone deacetylase 8 [2]
  IC50: 70.2 nM
Schistosoma mansoni [6]
  Activity: 92.6%
Histone deacetylase 1 [3]
  inhibition: 37.4%
[7]
  viability at 24 h, 50 µM: 92.7%

## COc1ccc(C(=O)NO)cc1NC(=O)c1ccccc1Cl
Histone deacetylase 8 [1]
  IC50: 699 nM
Histone deacetylase 8 [2]
  IC50: 211 nM
Histone deacetylase 1 [4]
  IC50: 9600 nM
[5]
  IC50: 3100 nM
Schistosoma mansoni [6]
  Activity: 89.5%
[7]
  viability at 24 h, 50 µM: 96.9%
Schistosoma mansoni [8]
  Activity: 66.5%

## CCOc1ccc(C(=O)NO)cc1NC(=O)c1ccc(-c2ccccc2)cc1
Histone deacetylase 8 [1]
  IC50: 92 nM
Histone deacetylase 8 [2]
  IC50: 149 nM
Histone deacetylase 1 [4]
  IC50: 2080 nM
[5]
  IC50: 600 nM
Schistosoma mansoni [6]
  Activity: 77.9%
[7]
  viability at 24 h, 50 µM: 80.3%
Schistosoma mansoni [9]
  Activity: Dose-dependent effect
Schistosoma mansoni [8]
  Activity: 35.8%

## COc1ccc(C(=O)NO)cc1NC(=O)c1ccc(Cl)cc1Cl
Histone deacetylase 8 [1]
  IC50: 122 nM
Histone deacetylase 8 [2]
  IC50: 548 nM
Histone deacetylase 1 [4]
  IC50: 13000 nM
[5]
  IC50: 2300 nM
Schistosoma mansoni [6]
  Activity: 77.8%
[7]
  viability at 24 h, 50 µM: 95.1%
Schistosoma mansoni [8]
  Activity: 50.7%

## COc1ccc(C(=O)NO)cc1NC(=O)c1ccc(-c2ccccc2)cc1
Schistosoma mansoni [10]
  Activity: inactive
Schistosoma mansoni [11]
  Activity: Active
Schistosoma mansoni [12]
  Activity: Active
Schistosoma mansoni [6]
  Activity: 64.8%
Schistosoma mansoni [13]
  Activity: 90%
HEK293
  IC50: 199000 nM
Schistosoma mansoni [14]
  Activity: Active
[7]
  viability at 24 h, 50 µM: 12.3%
Schistosoma mansoni [9]
  Activity: Dose-dependent effect
  EC50: 16100 nM
Schistosoma mansoni [15]
  Activity: 80%
Schistosoma mansoni [8]
  Activity: 33.4%

— ChEMBL document CHEMBL3797085, “Structure-Based Design and Synthesis of Novel Inhibitors Targeting HDAC8 from Schistosoma mansoni for the Treatment of Schistosomiasis” (J Med Chem, 2016)
